Experimental data reported in ChEMBL document CHEMBL4396879, “Conjugation of Short Peptides to Dibenzodiazepinone-Type Muscarinic Acetylcholine Receptor Ligands Determines M2R Selectivity” (J Med Chem, 2019).

Experiments:
[1] = molecular target: T1, Muscarinic acetylcholine receptor M2 (Homo sapiens, UniProt P08172); experiment: Displacement of [3H]-QNB from human muscarinic M2 receptor expressed in stable CHO-K1 cells incubated for 120 mins by radioligand competition binding assay; format: cell-based
T1 sequence (P08172 whole entry): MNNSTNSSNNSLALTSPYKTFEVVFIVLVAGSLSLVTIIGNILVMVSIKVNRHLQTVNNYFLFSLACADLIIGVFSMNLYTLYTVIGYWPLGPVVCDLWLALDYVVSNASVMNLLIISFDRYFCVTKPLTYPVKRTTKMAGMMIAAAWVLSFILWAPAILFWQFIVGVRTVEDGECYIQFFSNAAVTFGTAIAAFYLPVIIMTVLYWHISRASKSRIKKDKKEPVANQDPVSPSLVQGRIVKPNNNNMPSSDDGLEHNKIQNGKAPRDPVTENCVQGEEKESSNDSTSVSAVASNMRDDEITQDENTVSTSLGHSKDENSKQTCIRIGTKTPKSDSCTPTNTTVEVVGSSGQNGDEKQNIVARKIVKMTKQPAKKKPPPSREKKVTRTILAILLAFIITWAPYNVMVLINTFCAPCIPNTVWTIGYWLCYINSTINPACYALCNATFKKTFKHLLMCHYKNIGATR

[2] = molecular target: Muscarinic acetylcholine receptor M2 and M5 (Homo sapiens) (UniProt P08172+P08912); experiment: Selectivity ratio of Ki for human muscarinic M5 receptor expressed in stable CHO-K1 cells to Ki for human muscarinic M2 receptor expressed in stable CHO-K1 cells; format: cell-based
[3] = molecular target: Muscarinic acetylcholine receptors; M2 & M3 (Homo sapiens) (UniProt P20309+P08172); experiment: Selectivity ratio of Ki for human muscarinic M3 receptor expressed in stable CHO-K1 cells to Ki for human muscarinic M2 receptor expressed in stable CHO-K1 cells; format: cell-based
Muscarinic acetylcholine receptors; M2 & M3 (Homo sapiens), sequence (P20309 whole entry, looked up, one chain of several): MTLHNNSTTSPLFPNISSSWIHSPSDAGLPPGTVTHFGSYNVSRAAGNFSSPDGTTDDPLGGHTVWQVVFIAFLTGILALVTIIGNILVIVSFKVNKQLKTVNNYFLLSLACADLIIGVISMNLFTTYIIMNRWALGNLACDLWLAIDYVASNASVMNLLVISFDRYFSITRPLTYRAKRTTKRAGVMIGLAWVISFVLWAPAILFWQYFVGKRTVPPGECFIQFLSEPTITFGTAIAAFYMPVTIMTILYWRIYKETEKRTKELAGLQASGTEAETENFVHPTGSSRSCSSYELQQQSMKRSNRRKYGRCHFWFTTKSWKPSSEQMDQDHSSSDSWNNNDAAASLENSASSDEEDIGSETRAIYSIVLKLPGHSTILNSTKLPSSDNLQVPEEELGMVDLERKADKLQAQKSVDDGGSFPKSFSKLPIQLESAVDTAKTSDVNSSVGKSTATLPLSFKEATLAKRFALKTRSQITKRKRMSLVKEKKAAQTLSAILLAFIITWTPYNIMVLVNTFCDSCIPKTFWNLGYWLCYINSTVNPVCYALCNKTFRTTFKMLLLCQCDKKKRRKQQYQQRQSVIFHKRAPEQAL

[4] = Displacement of [3H]-NMS from muscarinic M4 receptor in mouse/rat NG108-15 cells after 60 mins by scintillation counting method; format: cell-based
[5] = Selectivity ratio of Ki for muscarinic M1 receptor (unknown origin) expressed in mouse A9L cell membranes to Ki for rat heart muscarinic M2 receptor; format: cell-based
[6] = Selectivity ratio of Ki for muscarinic M4 receptor in mouse/rat NG108-15 cells to Ki for rat heart muscarinic M2 receptor; format: cell-based
[7] = molecular target: T2, Muscarinic acetylcholine receptor M2 (Rattus norvegicus, UniProt P10980); experiment: Displacement of [3H]-NMS from rat heart muscarinic M2 receptor after 60 mins by scintillation counting method
T2 sequence (P10980 whole entry): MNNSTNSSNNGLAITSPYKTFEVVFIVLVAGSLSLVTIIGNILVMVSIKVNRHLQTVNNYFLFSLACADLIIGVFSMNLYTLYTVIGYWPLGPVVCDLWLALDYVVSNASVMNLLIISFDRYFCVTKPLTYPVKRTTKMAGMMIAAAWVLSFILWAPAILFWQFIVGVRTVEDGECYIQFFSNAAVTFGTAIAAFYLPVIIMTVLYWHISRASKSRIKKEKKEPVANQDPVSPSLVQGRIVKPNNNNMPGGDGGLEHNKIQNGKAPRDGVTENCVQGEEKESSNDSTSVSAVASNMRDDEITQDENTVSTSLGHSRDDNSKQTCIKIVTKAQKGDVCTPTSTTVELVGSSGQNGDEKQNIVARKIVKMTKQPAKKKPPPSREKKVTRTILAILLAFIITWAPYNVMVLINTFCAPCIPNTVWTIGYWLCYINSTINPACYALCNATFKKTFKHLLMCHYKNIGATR

[8] = Selectivity ratio of Ki for muscarinic M3 receptor (unknown origin) expressed in mouse A9L cell membranes to Ki for rat heart muscarinic M2 receptor; format: cell-based
[9] = molecular target: T3, Muscarinic acetylcholine receptor M1 (Homo sapiens, UniProt P11229); experiment: Displacement of [3H]-NMS from muscarinic M1 receptor (unknown origin) expressed in mouse A9L cells after 60 mins by scintillation counting method; format: cell-based
T3 sequence (P11229 whole entry): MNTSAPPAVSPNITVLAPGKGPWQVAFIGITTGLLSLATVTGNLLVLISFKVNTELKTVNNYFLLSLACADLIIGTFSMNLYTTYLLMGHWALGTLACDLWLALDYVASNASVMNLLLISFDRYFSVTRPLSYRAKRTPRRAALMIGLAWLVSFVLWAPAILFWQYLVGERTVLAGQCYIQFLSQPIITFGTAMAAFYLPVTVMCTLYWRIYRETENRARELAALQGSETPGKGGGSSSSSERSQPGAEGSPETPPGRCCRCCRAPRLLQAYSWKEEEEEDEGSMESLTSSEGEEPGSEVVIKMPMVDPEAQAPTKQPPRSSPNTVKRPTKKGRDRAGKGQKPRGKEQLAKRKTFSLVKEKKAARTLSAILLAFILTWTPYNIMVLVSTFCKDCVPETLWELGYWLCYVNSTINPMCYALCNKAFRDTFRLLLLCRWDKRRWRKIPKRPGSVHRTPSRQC

[10] = molecular target: T4, Muscarinic acetylcholine receptor M3 (Homo sapiens, UniProt P20309); experiment: Displacement of [3H]-NMS from muscarinic M3 receptor (unknown origin) expressed in mouse A9L cell membranes after 60 mins by scintillation counting method
T4 sequence (P20309 whole entry): as the sequence (P20309 whole entry, looked up, one chain of several) above

[11] = molecular target: T5, Muscarinic acetylcholine receptor M5 (Homo sapiens, UniProt P08912); experiment: Displacement of [3H]-NMS from human muscarinic M5 receptor expressed in CHO-K1 cells by scintillation counting method; format: cell-based
T5 sequence (P08912 whole entry): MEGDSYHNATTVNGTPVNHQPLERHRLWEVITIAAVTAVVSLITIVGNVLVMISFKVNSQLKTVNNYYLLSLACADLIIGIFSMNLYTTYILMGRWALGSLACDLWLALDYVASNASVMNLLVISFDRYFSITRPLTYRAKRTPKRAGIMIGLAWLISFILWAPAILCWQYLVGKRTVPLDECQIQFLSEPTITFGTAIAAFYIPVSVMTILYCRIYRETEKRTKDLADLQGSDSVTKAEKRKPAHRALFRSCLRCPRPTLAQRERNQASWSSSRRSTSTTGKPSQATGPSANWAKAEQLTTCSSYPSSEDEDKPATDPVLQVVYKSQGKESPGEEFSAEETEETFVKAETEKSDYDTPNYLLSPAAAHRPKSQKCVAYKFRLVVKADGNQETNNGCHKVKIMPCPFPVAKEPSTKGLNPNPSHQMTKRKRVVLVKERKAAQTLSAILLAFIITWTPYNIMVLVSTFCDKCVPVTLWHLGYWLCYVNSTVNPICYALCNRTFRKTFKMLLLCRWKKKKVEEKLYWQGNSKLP
Procedure, shortened: (§1)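 [3H]NMS competition binding on intact CHO-hMxR cells in L15 medium with 1% BSA, 3 h at 22 ± 1 °C with gentle shaking. [3H]NMS was 0.2 nM (M1, M2, M3), 0.1 nM (M4) or 0.3 nM (M5). […] Cells were lysed in urea/acetic acid/Triton and counted by liquid scintillation. Ki from Cheng-Prusoff. Triplicates, ≥3 experiments.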

[12] = molecular target: T3, Muscarinic acetylcholine receptor M1; experiment: Displacement of [3H]-NMS from human muscarinic M1 receptor expressed in CHO-K1 cells by scintillation counting method; format: cell-based; procedure, shortened: as §1
[13] = molecular target: T1, Muscarinic acetylcholine receptor M2; experiment: Displacement of [3H]-NMS from human muscarinic M2 receptor expressed in CHO-K1 cells by scintillation counting method; format: cell-based; procedure, shortened: as §1
[14] = molecular target: T6, Muscarinic acetylcholine receptor M4 (Homo sapiens, UniProt P08173); experiment: Displacement of [3H]-NMS from human muscarinic M4 receptor expressed in CHO-K1 cells by scintillation counting method; format: cell-based; procedure, shortened: as §1
T6 sequence (P08173 whole entry): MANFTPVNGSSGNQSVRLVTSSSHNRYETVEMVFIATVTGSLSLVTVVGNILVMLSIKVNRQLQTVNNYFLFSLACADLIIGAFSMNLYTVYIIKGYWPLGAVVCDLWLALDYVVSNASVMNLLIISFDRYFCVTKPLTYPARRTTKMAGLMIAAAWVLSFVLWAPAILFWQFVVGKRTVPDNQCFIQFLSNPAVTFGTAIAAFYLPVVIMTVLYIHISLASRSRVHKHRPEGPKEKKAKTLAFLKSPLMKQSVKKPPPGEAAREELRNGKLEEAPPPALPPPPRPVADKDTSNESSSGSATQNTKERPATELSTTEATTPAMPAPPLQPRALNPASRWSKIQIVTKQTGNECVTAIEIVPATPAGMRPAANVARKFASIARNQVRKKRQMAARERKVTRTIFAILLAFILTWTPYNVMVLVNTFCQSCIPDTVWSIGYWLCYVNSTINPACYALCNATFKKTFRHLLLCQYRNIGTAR

[15] = molecular target: T4, Muscarinic acetylcholine receptor M3; experiment: Displacement of [3H]-NMS from human muscarinic M3 receptor expressed in CHO-K1 cells by scintillation counting method; format: cell-based; procedure, shortened: as §1

Cc1ccccc1C(=O)N1CCC(N2CCC(Cc3ccc(S(=O)(=O)c4cccc(Cl)c4)cc3)CC2)CC1
Ki [1]: 0.00269 µM
Ratio Ki [2]: 48
Ratio Ki [3]: 172

CCN(CC)CCCCC1CCN(CC(=O)N2c3ccccc3NC(=O)c3ccccc32)CC1
pKi [4]: 8.7
Ratio Ki [5]: 13
Ratio Ki [6]: 7
Ki [7]: 0.000316 µM
Ratio Ki [8]: 37
Ki [9]: 0.00398 µM
Ki [10]: 0.01 µM

CCCC(C)(C)C(=O)N(CC)CCCC1CCN(CC(=O)N2c3ccc(Cl)cc3C(=O)Nc3cccnc32)CC1
Ki [11]: 1.45 µM
Ratio Ki [2]: 48
Ratio Ki [3]: 26
Ki [12]: 1.07 µM
Ki [13]: 0.0302 µM
Ki [14]: 0.174 µM
Ki [15]: 0.776 µM
